{
  "source": "ChEMBL document CHEMBL1145492",
  "about": "“Comparison of the phosphorylation of 4'-ethynyl 2',3'-dihydro-3'-deoxythymidine with that of other anti-human immunodeficiency virus thymidine analogs” (Antimicrob Agents Chemother, 2007)",
  "key": {"[1]": {"substrate": "Cc1cn([C@H]2C[C@H](O)[C@@H](COP(=O)(O)O)O2)c(=O)[nH]c1=O", "assay": "(§1) Activity for human recombinant TMP kinase", "method_in_brief": "(§2)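 Substrate ranges were TMP 6.25–100 μM and analog MPs 6.25–250 μM. Reactions were stopped at various times with TCA and neutralized with trioctylamine/trichlorotrifluoroethane. Km and kcat came from Lineweaver-Burk plots. Relative efficiency is kcat/Km with D4TMP as 100%. Mean ± SD of three experiments.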"}, "[2]": {"substrate": "Cc1cn([C@H]2C[C@H](N=[N+]=[N-])[C@@H](COP(=O)(O)O)O2)c(=O)[nH]c1=O", "assay": "as §1", "method_in_brief": "as §2"}, "[3]": {"substrate": "Cc1cn([C@H]2C=C[C@@H](COP(=O)(O)O)O2)c(=O)[nH]c1=O", "assay": "as §1", "method_in_brief": "as §2"}},
  "data": [
    {"protein": "Thymidylate kinase (Homo sapiens), P23919 (protein) MAARRGALIVLEGVDRAGKSTQSRKLVEALCAAGHRAELLRFPERSTEIGKLLSSYLQKKSDVEDHSVHLLFSANRWEQVPLIKEKLSQGVTLVVDRYAFSGVAFTGAKENFSLDWCKQPDVGLPKPDLVLFLQLQLADAAKRGAFGHERYENGAFQERALRCFHQLMKDTTLNWKMVDASKSIEAVHEDIRVLSEDAIRTATEKPLGELWK", "values": [
      {"measurement": "Km", "setting": "[1]", "result": 8.3, "unit": "µM"},
      {"measurement": "kcat", "setting": "[1]", "result": 1.8, "unit": "s⁻¹"},
      {"measurement": "Km", "setting": "[2]", "result": 7.6, "unit": "µM"},
      {"measurement": "kcat", "setting": "[2]", "result": 0.018, "unit": "s⁻¹"},
      {"measurement": "Km", "setting": "[3]", "result": 22, "unit": "µM"},
      {"measurement": "kcat", "setting": "[3]", "result": 0.093, "unit": "s⁻¹"}
    ]}
  ]
}
